Screens (PubChem)
A selection: hits, their analogues and other compounds. The true share with any hit is near 2.2%.
V-ATPase pHluor – regulators of yeast V-ATPase proton pumping, primary screen, pHLuorin cytosolic pH fluorescence | S. cerevisiae | response, % at 10 µM | 350,000 compounds, 0.37% hits | AID 504577, 2011; in the data active = response mostly above about 7.3%, no sharp cut-off; inactive = mostly below about 5.4%; note: actives read high
Exocytosis inh – LAMP-1 surface exposure blockers, TALL-104 cells – cell-based, flow cytometry, MLPCN library, primary screen; TALL-104 LAMP-1 surface exposure; cells stimulated with thapsigargin and PMA; AID 651702, 2012; inhibition, % at 10 µM; 360,000 compounds, 0.66% hits;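 active = inhibition above about 55%, limit read from the data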
ASAP1 GAP inh – inhibitors of human ASAP1 ArfGAP activity, primary screen, biochemical, fluorescence polarization. 360,000 compounds, 0.19% hits. ASAP1-stimulated ARF1 GTP hydrolysis, GDP FP detection. inhibition, % at 16.5 µM. AID 624377, 2012. Arf-GAP with SH3 domain, ANK repeat and PH domain-containing protein 1 (Homo sapiens), …; in the data active = inhibition above about 25%
ARFGAP1 inhibitor – inhibitors of rat ARFGAP1 GAP activity, primary screen, biochemical, fluorescence polarization, GDP tracer; Arfgap1-stimulated ARF1 GTP hydrolysis, GDP FP detection; inhibition, % at 16.5 µM; AID 651572, 2012; ADP-ribosylation factor GTPase-activating protein 1 (Rattus norvegicus), Q62848; 360,000 compounds, 0.26% hits;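 active = inhibition above a per-plate limit, mean inhibition of low control wells plus 3 SD, cut at about 25% in these data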
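Material: truncated rat Arfgap1 GAP domain; Incubation: compound-enzyme preincubation 20 min, reaction 120 min, detection 60 min, 25 °C; Read-out: percent inhibition of Arfgap1-stimulated GTP hydrolysis; Technique: FP, GDP Alexa 633 tracer displaced from anti-GDP antibody, 620/688 nm; Controls: No-Arfgap1 wells (100%) versus DMSO full-reaction wells (0%); Replication: single well per compound.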
NRP1-CendR mod – modulators of CendR peptide binding to NRP-1, primary screen, biochemical, fluorescence polarization, uHTS | inhibition, % at 25 µM | AID 602438, 2012 | 360,000 compounds, 0.85% hits | Neuropilin-1 (Homo sapiens), O14786 | FAM-RPARPAR peptide binding to NRP-1;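 active = inhibition or corrected inhibition above about 18%, plus a signal ratio from 0.5 to 1.5, limit read from the data, passing the limit was not always enough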
Target sequence (O14786 whole entry, looked up): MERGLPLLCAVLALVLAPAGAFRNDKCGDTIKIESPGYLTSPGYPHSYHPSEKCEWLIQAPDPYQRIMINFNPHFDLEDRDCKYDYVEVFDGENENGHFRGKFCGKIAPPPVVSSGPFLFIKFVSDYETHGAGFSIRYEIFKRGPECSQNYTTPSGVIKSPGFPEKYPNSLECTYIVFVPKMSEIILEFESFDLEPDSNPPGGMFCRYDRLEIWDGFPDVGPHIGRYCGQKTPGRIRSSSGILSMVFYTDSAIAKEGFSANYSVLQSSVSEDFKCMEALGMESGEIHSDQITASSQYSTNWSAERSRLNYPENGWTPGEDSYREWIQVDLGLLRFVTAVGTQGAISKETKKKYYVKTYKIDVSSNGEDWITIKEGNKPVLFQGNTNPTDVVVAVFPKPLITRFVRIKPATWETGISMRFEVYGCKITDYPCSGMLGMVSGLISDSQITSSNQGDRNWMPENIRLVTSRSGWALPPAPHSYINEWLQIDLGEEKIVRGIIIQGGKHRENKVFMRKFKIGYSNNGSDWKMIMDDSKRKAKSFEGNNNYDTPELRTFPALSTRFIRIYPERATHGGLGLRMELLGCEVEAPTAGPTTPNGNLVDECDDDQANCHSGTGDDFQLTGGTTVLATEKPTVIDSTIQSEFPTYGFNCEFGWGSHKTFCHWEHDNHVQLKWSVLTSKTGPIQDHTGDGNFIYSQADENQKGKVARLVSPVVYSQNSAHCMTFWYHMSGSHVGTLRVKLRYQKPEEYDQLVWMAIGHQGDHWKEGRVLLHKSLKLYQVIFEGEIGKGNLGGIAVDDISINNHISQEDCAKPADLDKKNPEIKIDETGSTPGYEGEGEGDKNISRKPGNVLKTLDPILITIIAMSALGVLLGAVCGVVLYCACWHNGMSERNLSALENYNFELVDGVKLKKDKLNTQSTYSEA
Of the large screens only hits and unclear results are named; the others gave an inactive call.

O=C(CCSc1ccccc1)NC1CCCCCC1	none
CC(=O)C1=CCC(c2ccccc2)N(S(C)(=O)=O)C1 (configuration not stated)	none (no result: V-ATPase pHluor)
Cc1n[nH]c(=O)nc1NCc1ccco1	NRP1-CendR mod 25
COc1ccccc1CNc1nc(C)c(C(C)=O)s1	none
O=C1NC(Cc2ccc(O)cc2)c2nc3ccccc3c(=O)n2-c2ncccc21 (configuration not stated)	none
NC(=O)c1ncn([C@@H]2O[C@H](C(=O)Nc3ccc(Oc4ccccc4)nc3)[C@@H](O)[C@H]2O)n1	none (no result: V-ATPase pHluor, Exocytosis inh, NRP1-CendR mod)
O=C(COc1ccc([N+](=O)[O-])cc1)NNC(=O)Nc1ccccc1F	none
Cc1ccccc1OCCOC(=O)c1c(-c2ccccc2)noc1C	Exocytosis inh 94
O=C(N[C@H](Cc1ccccc1)C(=O)NCC1CCCO1)[C@H]1O[C@@H](n2ccc(=O)[nH]c2=O)[C@H](O)[C@@H]1O (some centres not stated)	none (no result: V-ATPase pHluor, Exocytosis inh, NRP1-CendR mod)
Brc1ccc2nc(-c3ccc(CN4CCC(c5nc6ccccc6[nH]5)CC4)cc3)c(-c3ccccc3)nc2c1	none (no result: V-ATPase pHluor, Exocytosis inh, NRP1-CendR mod)
Cc1ccc(S(=O)(=O)ON2C(=O)c3ccccc3C2=O)c(C)c1	V-ATPase pHluor 8.1
O=C(OCC(=O)N1CCCc2ccccc21)c1cccc(C(F)(F)F)c1	none
O=C1c2ccccc2C(=O)C1Cc1cccc2ccccc12	V-ATPase pHluor 289
Cc1ccc(NC(=O)CN(C)C(=O)c2cc(C)on2)cc1	none
Cc1cc(C)cc(NC(=O)COC(=O)CC2CCCC2)c1	none
COCC(C)n1c(SCC(=O)Nc2ccc3c(c2)OCCO3)nc2ccccc2c1=O (configuration not stated)	NRP1-CendR mod 22
O=C(CN1C(=O)c2ccccc2C1=O)NC1CCC(O)CC1 (configuration not stated)	NRP1-CendR mod 25
CCCCCn1cc(CCC(=O)Nc2ccc(N(C)c3ccccn3)cc2)c2ccccc21	none (no result: V-ATPase pHluor, Exocytosis inh, NRP1-CendR mod)
CCCOC(=O)COC(=O)c1ccccc1NC(=O)c1ccccc1	V-ATPase pHluor 20.5
CCC(C)(C)NC(=O)C(c1ccc(F)cc1)N(CCOC)C(=O)CCC(=O)Nc1nccs1 (configuration not stated)	none
O=C(N[C@H](Cc1ccccc1)C(=O)N(CCC1=CCCCC1)CC1CC1)[C@H]1O[C@@H](n2ccc(=O)[nH]c2=O)[C@H](O)[C@@H]1O	none (no result: V-ATPase pHluor, Exocytosis inh, NRP1-CendR mod)
COc1cccc(NC(=O)CN(C)C(=O)C(CCSC)NC(=O)c2ccco2)c1 (configuration not stated)	NRP1-CendR mod 17.5
N#C/C(=C\c1ccccc1)C(=O)OCC(=O)N1CCCC1	NRP1-CendR mod 24
COc1ccc(O)c(/C=N/c2nc3ccccc3n2C)c1	V-ATPase pHluor 12
COC(=O)C1=C(C)N(Cc2cccc(C(F)(F)F)c2)C(=NCc2ccc3c(c2)OCO3)NC1c1ccccc1C(F)(F)F (configuration not stated)	none (no result: V-ATPase pHluor, Exocytosis inh, NRP1-CendR mod)
CCOC(=O)c1c(-c2ccc(C)cc2)csc1NC(=O)c1cccc(N2C(=O)CCC2=O)c1	none
CCCC(=O)Nn1cnc2c(c1=O)C1(CCCC1)Cc1ccccc1-2	NRP1-CendR mod 25
Fc1cc(Cl)ccc1Nc1nc(NCc2ccccc2)nc2ccsc12	NRP1-CendR mod 26 (no result: V-ATPase pHluor)
Cc1ccnc(SCc2cn3c(C)cccc3n2)n1	NRP1-CendR mod 20
COc1ccc(-n2c(SCC(=O)Nc3ccc4c(c3)OCO4)nc3ccccc3c2=O)cc1	none
O=C(Nc1ccc2c(c1)OCO2)c1c[nH]c(=O)n(-c2ccc(F)cc2)c1=O	NRP1-CendR mod 20
COc1ccc(/C=N/Nc2nc(C)c([N+](=O)[O-])c(N(C)c3ccccc3)n2)cc1OC	NRP1-CendR mod 28
CCN(CC)C(=O)Cn1cc(C(=O)C(=O)N2CCN(c3ccccc3)CC2)c2ccccc21	NRP1-CendR mod 25
C=CC[C@H](CC(=O)N[C@H](CO)Cc1ccccc1)C(=O)N[C@@H](COC(=O)[C@@H](CC=C)Cc1ccc(F)cc1)Cc1c[nH]c2ccccc12	none
CC(C)c1ccc(NC(=O)C2CCCCC2C(=O)O)cc1 (configuration not stated)	V-ATPase pHluor 14
CNC(=O)NC(=O)C(C)OC(=O)c1c(C)noc1C (configuration not stated)	NRP1-CendR mod 43
O=C(COC(=O)c1cccnc1)NC1CCCc2ccccc21 (configuration not stated)	none
CCOC(=O)C1(C(=O)OCC)NC(=O)CC1C (configuration not stated)	none
COc1ccc(NC(=O)c2ccc(NC(=O)CSc3nc(N)cc(=O)[nH]3)cc2)cc1	none
COc1ccc(Cc2nnc(NC(=O)c3ccccc3C)s2)cc1	Exocytosis inh inconclusive
COc1cccc(CC(=O)OCC(=O)N(C)CC(=O)Nc2ccccc2Cl)c1	NRP1-CendR mod 20
CCC1(c2ccc(OC)cc2)NC(=O)N(CC(=O)NC2CCCCC2C)C1=O (configuration not stated)	NRP1-CendR mod 23
O=C(/C=C/c1cccc([N+](=O)[O-])c1)c1ccc([N+](=O)[O-])o1	V-ATPase pHluor 177
O=S(=O)(c1ccc(C(F)(F)F)cc1)N1CCCc2nc(-c3ccccc3)ccc21	none (no result: V-ATPase pHluor, Exocytosis inh, NRP1-CendR mod)
CC(=O)N1CCSc2ccc(S(=O)(=O)Nc3ccc(C)cc3)cc21	NRP1-CendR mod 22
COC(=O)C1=C(C)N(Cc2ccc(C(F)(F)F)cc2)C(=NCc2ccc(C(F)(F)F)cc2)NC1c1ccccc1 (configuration not stated)	none (no result: V-ATPase pHluor, Exocytosis inh, NRP1-CendR mod)
COc1cc(Nc2c3c(nc4ccccc24)CCC3)cc(OC)c1OC	none
CCn1c(=O)c(C(=O)NCCNCCO)c(O)c2ccccc21	NRP1-CendR mod 37
N#CC1=C(N)Oc2cc3ccccc3cc2C1c1cccnc1 (configuration not stated)	none
CCOc1cc(C2C3=C(CCCC3=O)OC3=C2C(=O)CCC3)cc([N+](=O)[O-])c1O	NRP1-CendR mod 26
Cc1cc(NCCCCCCCNc2cc(C)nc3cc([N+](=O)[O-])ccc23)c2ccc([N+](=O)[O-])cc2n1	ASAP1 GAP inh 108, ARFGAP1 inhibitor active
COc1cccc2c1OCC/C2=N\NC(=O)COc1ccccc1C	NRP1-CendR mod 32
CCc1[nH]nc2c1C(C(C)C)C(C#N)=C(N)O2 (configuration not stated)	NRP1-CendR mod 21
Cc1ccc(CC2(c3ccccc3)NC(=O)NC2=O)cc1 (configuration not stated)	V-ATPase pHluor 14.9
CCOC(=O)N1CCN(CC(O)COc2cc(C)cc(C)c2)CC1 (configuration not stated)	none
CN1CCN(C(=S)NC(=O)c2ccc(Cl)cc2)CC1	none
O=[N+]([O-])c1ccc(Nc2c3ccccc3nc3ccccc23)cc1	none
COc1ccc(OC)c2c1CCC2=O	NRP1-CendR mod 30
C=CCn1c(N)cc(=O)nc1SC(C)C(=O)Nc1cccc2ccccc12 (configuration not stated)	NRP1-CendR mod 22
